# Results pooled from the literature.
# Lines come from different studies, so protocols differ.
# Target: Tyrosine-protein kinase BTK (BTK, Homo sapiens, UniProt Q06187)
SMILES,assay,conditions,remaining binding [%]
C[C@@H]1CN(c2ccc3ncc(-c4ccc5[nH]nc(C6CC6)c5c4)n3n2)C[C@H](C)O1,"binding, competition with immobilised ligand",50 nM,67
c1cncc(-c2cccc(Nc3nccc(NC4CCCCC4)n3)c2)c1,"binding, competition with immobilised ligand",10 µM,36
CN(C)c1nccc(-c2cnc3ncccn23)n1,binding,1 µM,68
O=C(Nc1cccnn1)N1CCC(=Cc2cccc(Oc3ccc(C(F)(F)F)cn3)c2)CC1,"cell-free assay, competition with immobilised ligand",1 µM,100
CNC(=O)[C@@H]1CC[C@@H](n2c(-c3ccc4cnccc4c3)nc3ccc(C(=O)NCc4cccc(C(N)=O)c4)cc32)C1,"binding, competition with immobilised ligand",1 µM,96
Cc1ccc(-n2nc(C(C)(C)C)cc2NC(=O)Nc2ccc(-n3c(N)c(C(N)=O)c4nc5ccccc5nc43)cc2)cc1,"cell-free assay, competition with immobilised ligand",1 µM,0.95
COc1cnc(Nc2cccc(S(N)(=O)=O)c2)nc1N1CCN(c2ccccc2)CC1,"binding, competition with immobilised ligand",1 µM,80
C[C@@H]1CCN(c2nccc(-c3cnn4ncccc34)n2)C1,binding,1 µM,90
CCN1CCN(Cc2ccc(C(=O)Nc3ccc(C)c(Oc4ccc5c(c4)CC(=O)N5)c3)cc2C(F)(F)F)CC1,"binding, competition with immobilised ligand",1 µM,100
F[C@@H]1CCN(c2nccc(-c3cnn4ncccc34)n2)C1,binding,1 µM,100
O=C(c1ccc(Nc2ncc(Cl)c(-c3ccc(Cl)s3)n2)cc1)N1CCC(N2CCCC2)CC1,"binding, competition with immobilised ligand",1 µM,64
CO[C@@H](C)c1c(Nc2ccc([C@H](N(C)C(=O)C3CCS(=O)(=O)CC3)C(F)(F)F)cc2)cnc2cc(Cl)nn12,"cell-free assay, competition with immobilised ligand",1 µM,100
O=C(NCC1CCOCC1)c1n[nH]cc1NC(=O)c1c(F)cccc1F,"binding, competition with immobilised ligand",1 µM,91
CC1CCCN1c1nccc(-c2cnn3ncccc23)n1 (stereo not drawn),binding,1 µM,100
N#Cc1ccc(Nc2ccc3[nH]c(=O)[nH]c3c2)c(Cl)c1,"cell-free assay, competition with immobilised ligand",1 µM,100
c1cnn2ncc(-c3ccnc(N4CCC45COC5)n3)c2c1,binding,1 µM,89
Cn1cc(Cl)c2c(Oc3c(F)cc(Nc4cc(Cl)nc(N)n4)cc3F)ccnc21,"cell-free assay, competition with immobilised ligand",0.1 µM,84
O=C(NCCCN1CCOCC1)c1ccc(Nc2nccc(-c3cc4ccccc4s3)n2)cc1,"binding, competition with immobilised ligand",1 µM,77
CCS(=O)(=O)c1cc2cc(C[C@](O)(CC(C)(C)c3ccc(F)cc3C(N)=O)C(F)(F)F)[nH]c2cn1,"cell-free assay, competition with immobilised ligand",1 µM,100
COc1ncc2cc3ccccc3nc2c1C#N,"cell-free assay, competition with immobilised ligand",5 µM,100
Cc1nc(C2CCN(C(=O)c3ccc(OC(F)(F)F)cc3N)CC2)c2ncc(N3CCN(C)CC3)cc2n1,"cell-free assay, competition with immobilised ligand",1 µM,87
CN(C)c1ncc(F)c(-c2cnn3ncccc23)n1,binding,1 µM,75
Cc1cnc(Nc2ccc(C(=O)N3CCC(N4CCCC4)CC3)cc2)nc1-c1cc2ccccc2s1,"binding, competition with immobilised ligand",1 µM,54
Nc1c(C(=O)NCc2ccc(C(=O)NCCCC3CCCCC3)cc2)cnn1-c1ccccc1,"cell-free assay, competition with immobilised ligand",0.1 µM,100
